We go through ten compounds from ChEMBL document CHEMBL3593189, “Kadcoccinic Acids A-J, Triterpene Acids from Kadsura coccinea” (J Nat Prod, 2015).

Each structure is given as a SMILES string.

Series [1] deals with Human immunodeficiency virus 1. The series can be described thus: Antiviral activity against HIV1 assessed as inhibition of cytopathic effect by microtiter syncytium formation infectivity assay. Type of series: functional, organism-based. The gist of the method: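 HIV-1 cytopathic-effect inhibition read as syncytium formation in microtiter format; EC50 derived. AZT positive control.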
In general terms: Cytopathic effects are the visible damage that an infection or toxin causes in cultured cells.

The nature of series [2]: Cytotoxicity against human C8166 cells by MTT assay. It is filed as cell-based. The gist of the method:
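C8166 cells assessed for cytotoxicity by MTT; CC50 derived. AZT positive control.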

Series [3] is described as follows: Therapeutic index, ratio of CC50 for human C8166 cells to EC50 for HIV1. Type of series: cell-based. The note with it: read-out: Ratio CC50/EC50. An outline of the steps: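 Therapeutic index computed as CC50 (MTT cytotoxicity in C8166 cells) divided by EC50 (inhibition of HIV-1 cytopathic effect, syncytium formation in microtiter assay).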
In series [4] the test system is A549. The series can be described thus: Cytotoxicity against human A549 cells after 48 hrs by MTT assay. The note with it: A549, 48 h. Type of series: functional, cell-based. In general terms: Tetrazolium assays rely on reduction of a dye to a coloured formazan, in cell work by metabolically active cells.
Series [5] has as its system HL-60. The series can be described thus: Cytotoxicity against human HL60 cells after 48 hrs by MTT assay. Type of series: functional, cell-based. The note with it: HL-60, 48 h.
In series [6] the test system is MCF7. The series can be described thus: Cytotoxicity against human MCF7 cells after 48 hrs by MTT assay. It is filed as functional, cell-based. The note with it: MCF7, 48 h.
The test system of series [7] is SMMC-7721. The series can be described thus: Cytotoxicity against human SMMC7721 cells after 48 hrs by MTT assay. Type of series: functional, cell-based. The note with it: SMMC-7721, 48 h.
The subject of series [8] is SW480. As to the kind of experiment: Cytotoxicity against human SW480 cells after 48 hrs by MTT assay. It is filed as functional, cell-based. The note with it: SW480, 48 h.

By EC50 is commonly meant the concentration that produces a half-maximal response. By CC50 is commonly meant the concentration at which the toxic effect on the cells reaches its halfway point. In general, IC50 refers to the concentration needed to halve the response being measured. A higher IC50 goes with lower potency.

For the compound `C=C1[C@@H]([C@H](C)CC/C=C(/C)C(=O)O)CC[C@@]2(C)[C@@H]3CC[C@@H](C(C)(C)C(=O)O)[C@](C)(CC(=O)O)C3=C[C@@H]12`, in series [1], the EC50 was 68.7 µM. Also, the CC50 in series [2] is > 200 µM. In addition, the selectivity ratio in series [3] was > 2.9. In addition, the IC50 in series [4], in series [5], in series [6], in series [7] and in series [8] was > 10 µM in each case.
On to `CO[C@@]12CC[C@H]3C(C)(C)C(=O)CC[C@]3(C)C1=CC1=C(C=O)[C@@H]([C@H](C)CC/C=C(/C)C(=O)O)CC[C@]12C`, for which the EC50 in series [1] came out at 116 µM. Further, the CC50 in series [2] was > 200 µM. Moreover, the selectivity ratio in series [3] was > 1.7.
The like results for `C=C1[C@@H]([C@H](C)CC/C=C(/C)C(=O)O)CC[C@@]2(C)C3=C(C[C@@H]12)[C@@](C)(CC(=O)O)[C@H](C(C)(C)C(=O)O)CC3` were, in that order, 120 µM, > 200 µM and > 1.7.
With `C=C1[C@@H]([C@H](C)CC/C=C(/C)C(=O)O)CC[C@@]2(C)[C@@H]3CC[C@@H](C(C)(C)O)[C@](C)(CCC(=O)OC)C3=C[C@@H]12`, the EC50 in series [1] came to 81.2 µM. In series [2], the CC50 came out at 142 µM. In addition, the selectivity ratio in series [3] worked out at 1.8. The IC50 in series [4], in series [5], in series [6], in series [7] and in series [8] was > 10 µM throughout.
Regarding `C=C1[C@@H]([C@H](C)CC/C=C(/C)C(=O)O)CC[C@@]2(C)[C@@H]3CC[C@@H](C(C)(C)O)[C@](C)(CCC(=O)O)C3=C[C@@H]12`, in series [1], the half-maximal effective concentration (EC50) is 58.7 µM. The compound also gave a CC50 in series [2] of 143 µM. Also, the selectivity ratio in series [3] amounted to 2.4.
As for `C=C1[C@@H]([C@H](C)CC/C=C(/C)C(=O)O)CC[C@@]2(C)[C@@H]3CC[C@H]4C(C)(C)OC(=O)CC[C@]4(C)C3=C[C@@H]12`, the IC50 in series [4], in series [5], in series [6], in series [7] and in series [8] was > 10 µM in each case.
As to `C=C(C)[C@@H]1CC[C@@H]2C(=C[C@@]3(OC)C(=C)[C@@H]([C@H](C)CC/C=C(/C)C(=O)O)CC[C@@]23C)[C@@]1(C)CCC(=O)O`, the EC50 in series [1] was 70 µM. The same compound gave a CC50 in series [2] of 184 µM. In addition, the selectivity ratio in series [3] stood at 2.6. For the same compound, the IC50 in series [4], in series [5], in series [6], in series [7] and in series [8] was > 10 µM in each case.
With `CC1=C([C@H](C)CC/C=C(/C)C(=O)O)CC[C@@]2(C)[C@@H]3CC[C@H]4C(C)(C)C(=O)CC[C@]4(C)C3=C[C@@H]12`, in series [1], the EC50 is 62 µM. In series [2], this compound had a CC50 of 116 µM. In series [3], the selectivity ratio amounted to 1.9. Also, the IC50 in series [4], in series [5], in series [6], in series [7] and in series [8] was > 10 µM throughout.
Regarding `C=C1[C@@H]([C@H](C)CC/C=C(/C)C(=O)O)CC[C@@]2(C)[C@@H]3CC[C@@H](C(=C)C)[C@](C)(CCC(=O)O)C3=C[C@@H]12`, the 50% effective concentration (EC50) in series [1] amounted to 88.2 µM. Also, in series [2], the CC50 came out at 203 µM. The selectivity ratio in series [3] was 2.3. The IC50 in series [4], in series [5], in series [6], in series [7] and in series [8] was > 10 µM in each case.
Take `Cc1cn([C@H]2C[C@H](N=[N+]=[N-])[C@@H](CO)O2)c(=O)[nH]c1=O` [ZIDOVUDINE]: the EC50 in series [1] amounted to 0.02 µM. The CC50 in series [2] worked out at 4690 µM. Further, in series [3], the selectivity ratio was > 230000.
